Bioassay records from PubChem BioAssay.
N-glyco inh: N-linked glycosylation inhibition | D54 ERlucT glycosylation luciferase reporter, 24 h; percent of 100 nM tunicamycin response | reporter increase, % at 12.5 µM | actives 0.23% (n = 360,000) | AID 588692;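 active = mean luciferase reporter signal, scaled so untreated is 0 and the glycosylation-blocking control 100, at or above a set limit in every replicate; inconclusive = mean reaches the limit but not every replicate does; inactive = mean below the limit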;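 note: luciferase carries N-glycosylation sites so blocking glycosylation raises the light; 0% = median of neutral control wells and 100% = median of 100 nM tunicamycin wells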
CaV13 ICDI inh: Primary screen for inhibitors of IQ motif and Ca2+-dependent inactivation inhibitor domain binding in CACNA1D, Förster resonance energy transfer in living cells, …; inhibition, % at 12.3 µM; actives 0.098% (n = 340,000); AID 743397; HEK cells, CFP/YFP FRET ICDI-IQ, plate reader, 10 min; percent FRET-ratio fall versus neutral wells;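 active = mean replicate inhibition of at least 30% and at least 1% of replicates passing that level; inconclusive = only one of the two criteria is met; inactive = neither criterion is met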;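 note: 0% = median of the neutral control wells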
GC-A act: GC-A (human) enzyme activation | HEK293 GC-A cells, cGMP TR-FRET, EC30 ANP; 0% at EC30 ANP, 100% saturating ANP | activation, % at 10 µM | actives 0.14% (n = 370,000); in the data active = activation above about 40%
Vif inh: HIV Vif inhibition | HEK293T cells, Vif self-association by quenched fluorescence, imaging, 24 h | inhibition, % at 7.49 µM | actives 0.35% (n = 340,000) | AID 602346; in the data active = inhibition above about 50%, passing the limit was not always enough; inconclusive = no clear call, values can overlap the other calls; inactive = below about 31%
NPR2 activator: GC-B (human) receptor activation; P20594; HEK293-GC-B cells, CNP EC30, cGMP TR-FRET; 0% at EC30 CNP, 100% saturating CNP; activation, % at 10 µM; actives 0.11% (n = 370,000);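 active = activation at 10 µM reaching about 35% in either raw or pattern-adjusted values, limit read from the data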
XiGFP reactiv: reactivates the inactive X chromosome in mouse fibroblasts. XiGFP mouse fibroblasts, % GFP-positive cells imaging, 3 d; cells co-treated with 5-aza-dC sensitizer; scaled so ellipticine positive control = 100%. activation, % at 7.58 µM. actives 0.055% (n = 360,000);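 active = mean normalized replicate activation at least 10% and every replicate at or above 10%; inconclusive = only one of the two criteria met; inactive = mean below 10% and not all replicates reach 10%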;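 note: 0% = median of on-plate neutral control wells and 100% = ellipticine 6 µM median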
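Assay system: SV40-immortalized XiGFP fibroblast cells, line 68-5-11; buffer or medium: DMEM plus 5-aza-dC sensitizer; compound: one concentration, pinned; timing: compounds 3 days, fix/stain 15 min at room temperature; benchmarks: positive control ellipticine, 6 µM final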
Active calls of the source: *; ? = inconclusive; · = no result given; + = active, no number. Rows were chosen to be rich in hits. Some 0.7% of all compounds tested hit in one or more screens of this group.

SMILES | N-glyco inh | CaV13 ICDI inh | GC-A act | Vif inh | NPR2 activator | XiGFP reactiv
CCNC(=O)C[C@H]1CC[C@@H]2[C@H](COC[C@H](O)CN2C(=O)Nc2cccc(OC)c2)O1 | · | · | · | · | · | 1
COCC(=O)N1C[C@@H](C)[C@H](OC)CN(C)C(=O)c2ccc(NC(=O)c3cnccn3)cc2OC[C@H]1C | · | · | · | · | · | 0
C[C@@H]1CN([C@H](C)CO)S(=O)(=O)c2ccc(C#CC3CC3)cc2O[C@H]1CN(C)C(=O)c1cccnc1 | · | · | · | · | · | 0
CCCCCCCCCCCCCCCC[n+]1ccc(C(N)=O)cc1 | -12 | -4 | -24 | -5 | 17 | 0
Clc1ccc(-n2nnnc2SCc2c(-c3ccccc3)nc3sccn23)cc1 | 0 | -3 | 25 | -23 | 39* | ·
CCOc1ccc(OC(=O)C(CCS(C)(=O)=O)N2C(=O)c3ccccc3C2=O)cc1 (stereo not drawn) | -4 | -3 | -1 | 5 | -2 | ·
Cc1ccc(-c2nc3ncccc3o2)cc1NC(=O)c1ccc([N+](=O)[O-])o1 | 36* | · | · | 11 | · | ·
CC1CCC(NC(=S)NCCN(C)C)CC1 (stereo not drawn) | -1 | -2 | 2 | -11 | 2 | 0
CC(=O)Nc1ccc(NC(=O)C2CCCCC2C(=O)O)cc1 (stereo not drawn) | 1 | -2 | -3 | 0 | 3 | 0
CCN(c1ccccc1)S(=O)(=O)c1ccc(OC)c(NC(=O)CN(C)C)c1 | 2 | + | -8 | 0 | -8 | 0
S=C(NC1CCCC1)NC1CCCC1 | 1 | 7 | 2 | 53* | 6 | 0
COc1ccc2c3c(n(C)c2c1)[C@H](CO)N(C)CC31CN(S(=O)(=O)c2cn(C)cn2)C1 | · | · | · | · | · | 0
Cc1ccc2sc(NC(=O)CN3C(=O)CCC3=O)nc2c1C | 0 | -6 | 50* | 1 | 7 | 0
O=C(CCCN1C(=O)/C(=C\c2ccccc2)SC1=S)Nc1ccc(C(=O)O)cc1 | -1 | -7 | 3 | 7 | 1 | 0
CCC(=O)N1[C@@H](CO)[C@@H](c2ccccc2)C12CN(Cc1cccnc1)C2 | · | · | · | · | · | 0
CCOC(=O)c1cc2[nH]c3ccccc3c2[n+](-c2ccc([N+](=O)[O-])cc2)c1N | 46* | -4 | -2 | -2 | -15 | 0
Cn1c(=O)n(C)c2cc(NS(=O)(=O)c3ccccc3)ccc21 | 34* | · | · | -5 | · | ·
COc1ccc(-c2cc(C(F)(F)F)nc(S(C)(=O)=O)n2)cc1 | -4 | -8 | 46* | 34 | 5 | ·
COc1cc(C(=O)NCCCCc2ccccc2)cc(OC)c1OC | 4 | -19 | 1 | -5 | -2 | 0
O=C(Nc1nc2ccccc2s1)c1cccc(N2C(=O)CCC2=O)c1 | 0 | · | 44* | 1 | 0 | 0
O=C(c1ccccc1)c1cc2ccccc2oc1=O | 1 | -19 | 6 | -10 | -3 | 0
COc1ccc(C(=O)Nc2ccc(N3CCN(C(=O)C(C)C)CC3)cc2)cc1[N+](=O)[O-] | 0 | -4 | -1 | 64* | 1 | 0
COCCN1C[C@@H](CO)O[C@@H](n2cnc3c(NCc4cc(OC)c(OC)c(OC)c4)ncnc32)C1 | -1 | -8 | -6 | 3 | 3 | 0
C=CCNc1nc(NCCCN2CCCC2=O)c2sc(-c3ccccc3)cc2n1 | 3 | -5 | 21 | -2 | -2 | 0
O=C1C=C(c2c(O)ccc3ccccc23)c2ccccc2C1=O | 4 | -7 | 44* | -3 | 49* | 0
SMILES | N-glyco inh | CaV13 ICDI inh | GC-A act | Vif inh | NPR2 activator | XiGFP reactiv
COc1ccc2c3c(n(C)c2c1)[C@@H](CO)NCC31CCN(C(=O)c2cccc(F)c2)CC1 | · | · | · | · | · | 0
C[C@H]1CN([C@@H](C)CO)C(=O)Cc2cc(NC(=O)Nc3ccccc3)ccc2O[C@H]1CN(C)S(=O)(=O)c1cccs1 | · | · | · | · | · | 0
O=C(Nc1cccc(NC(=O)c2cc([N+](=O)[O-])ccc2Cl)n1)c1cc([N+](=O)[O-])ccc1Cl | -8 | · | · | 58* | · | ·
CC(C)NC(=O)N1CCCCN2[C@H](CO)[C@@H](c3ccc(C#Cc4ccccc4)cc3)[C@@H]2C1 | · | · | · | · | · | 0
NC(=O)CC(NC(=O)c1ccc(Br)cc1)c1ccc(N2CCCCCCC2)c([N+](=O)[O-])c1 (stereo not drawn) | 43* | -3 | -1 | -1 | 0 | 0
COc1cc(OC)cc(-c2c(-c3cccs3)c3cc(-c4ccc(C(N)=O)cc4)ccc3n2C)c1 | -5 | -7 | 0 | 112* | -3 | 0
O=C(C[C@@H]1CC[C@H]2[C@@H](COC[C@@H](O)CN2C(=O)c2ccncc2)O1)NCc1cccc(F)c1 | · | · | · | · | · | 0
Cc1nc(NC(=O)C(Cl)Cl)sc1C(=O)N(C)C | 2 | -4 | 3 | 5 | 0 | 12*
CCCNC(=O)Nc1ccc2c(c1)C(=O)N(C)C[C@H](OC)[C@@H](C)CN(CC1CCCC1)[C@H](C)CO2 | · | · | · | · | · | 0
Cc1cccc(OCC(=O)N(C)c2c(N)n(Cc3ccccc3)c(=O)[nH]c2=O)c1C | 1 | -2 | -3 | -4 | 1 | 140*
CC1CCCC/C1=N\NC(=S)Nc1ccccc1 (stereo not drawn) | 0 | -3 | -5 | 66* | 5 | 0
COc1ccc(CNc2ccccc2)cc1Br | -2 | -8 | 2 | · | 2 | ·
COCCN(C(=O)CNC(=O)c1ccco1)C(C(=O)NC1CCCC1)c1cccc(OC)c1 (stereo not drawn) | -1 | -3 | -1 | 52* | 3 | 0
O=C(Nc1ccc(Cl)cn1)c1ccccc1F | -8 | -5 | 5 | 11 | -6 | ·
O=C1c2cccc3c(N4CCCCC4)ccc(c23)C(=O)N1c1ccccc1O | -6 | -320 | 9 | -1 | 5 | 1
CCOC(=O)C1=C(N)n2c(s/c(=C\c3ccncc3)c2=O)=C(C(=O)OCC)C1c1ccncc1 (stereo not drawn) | 3 | -4 | -14 | 3 | -3 | 0
